# Target: T1, 5-hydroxytryptamine receptor 6 (Homo sapiens, UniProt P50406)
# Experiment: Displacement of [3H]LSD from human 5-HT6 receptor expressed in HEK293 cell membranes at 100 nM incubated for 60 mins by radioligand binding assay
# Conditions: not given
# In short: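 Competition binding on membranes of HEK-293 cells transiently expressing human 5-HT6; 4 of protein incubated 60 min at 37 °C in duplicate with 2.5 nM [3H]-LSD in 50 mM Tris-HCl pH 7.4, 10 mM MgCl₂, 0.5 mM EDTA. Compounds tested at 10^-7 M for % displacement (n = 3), then Ki calculated. GF/C filtration, five ice-cold buffer washes.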
# T1 sequence (P50406 whole entry): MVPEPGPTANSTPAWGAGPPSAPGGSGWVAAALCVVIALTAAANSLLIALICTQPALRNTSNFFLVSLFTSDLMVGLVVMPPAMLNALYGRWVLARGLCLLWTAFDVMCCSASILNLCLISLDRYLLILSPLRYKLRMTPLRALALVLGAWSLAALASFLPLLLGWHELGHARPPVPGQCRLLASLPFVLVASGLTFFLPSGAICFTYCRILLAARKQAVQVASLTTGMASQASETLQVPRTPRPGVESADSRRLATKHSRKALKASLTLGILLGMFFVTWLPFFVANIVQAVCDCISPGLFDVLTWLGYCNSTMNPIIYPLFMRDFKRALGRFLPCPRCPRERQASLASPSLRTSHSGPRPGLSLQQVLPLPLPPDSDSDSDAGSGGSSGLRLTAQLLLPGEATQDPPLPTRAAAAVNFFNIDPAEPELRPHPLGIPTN
row,SMILES,inhibition
1,CN(C)CCn1c(=O)sc2cc(S(=O)(=O)N(C)c3cccc4ccccc34)ccc21,0%
2,CN(C)CCn1c(=O)sc2cc(NS(=O)(=O)c3ccc4ccccc4c3)ccc21,22%
3,CN(c1cccc2ccccc12)S(=O)(=O)c1ccc2c(c1)sc(=O)n2CCN1CCCC1,40%
4,O=c1sc2cc(S(=O)(=O)Nc3ccccc3)ccc2n1CCN1CCCC1,37%
5,O=c1sc2cc(S(=O)(=O)c3ccccc3)ccc2n1CCN1CCCCC1,11%
6,CN(c1ccccc1)S(=O)(=O)c1ccc2c(c1)sc(=O)n2CCN1CCCC1,10%
7,O=c1sc2cc(S(=O)(=O)Nc3ccccc3)ccc2n1CCN1CCCCC1,7%
8,O=c1sc2cc(S(=O)(=O)Nc3cccc4ccccc34)ccc2n1CCN1CCCCC1,3%
9,O=c1sc2cc(NS(=O)(=O)c3ccccc3)ccc2n1CCN1CCCC1,11%
10,CN(C)CCn1c(=O)sc2cc(S(=O)(=O)N(C)c3ccccc3)ccc21,5%
11,O=c1sc2cc(NS(=O)(=O)c3ccccc3)ccc2n1CCN1CCCCC1,6%
12,CN(c1cccc2ccccc12)S(=O)(=O)c1ccc2c(c1)sc(=O)n2CCN1CCCCC1,14%
13,O=c1sc2cc(NS(=O)(=O)c3ccc4ccccc4c3)ccc2n1CCN1CCCCC1,4%
14,CN(C)CCn1c(=O)sc2cc(S(=O)(=O)c3ccccc3)ccc21,16%
15,O=c1sc2cc(S(=O)(=O)Nc3cccc4ccccc34)ccc2n1CCN1CCCC1,0%
16,O=c1sc2cc(N(S(=O)(=O)c3ccccc3)S(=O)(=O)c3ccccc3)ccc2n1CCN1CCCC1,20%
17,CN(C)CCn1c(=O)sc2cc(S(=O)(=O)Nc3ccccc3)ccc21,21%
18,CN(c1ccccc1)S(=O)(=O)c1ccc2c(c1)sc(=O)n2CCN1CCCCC1,0%
19,O=c1sc2cc(NS(=O)(=O)c3ccc4ccccc4c3)ccc2n1CCN1CCCC1,0%
20,CN(C)CCn1c(=O)sc2cc(NS(=O)(=O)c3ccccc3)ccc21,5%

# System: not listed separately
# Experiment: Cytotoxicity against human SH-SY5Y cells assessed as inhibition of cell growth at 100 uM after 72 hrs by MTT assay
# Format: cell-based
# Conditions: read-out: GI
# In short: (§1)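 SH-SY5Y cells grown in DMEM with 2 mM L-glutamine, streptomycin, 100 IU/mL penicillin, 1 mM non-essential amino acids, 10% heat-inactivated FBS, 37 °C, 5% CO₂. Seeded at 2000 cells/well, serum-starved 24 h for synchrony, then exposed to test compounds (DMSO below 0.1%) at various concentrations up to 100. Growth read by MTT colorimetric assay after 72 h.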
row,SMILES,"inhibition at 72 h, 100 µM"
1,CN(C)CCn1c(=O)sc2cc(NS(=O)(=O)c3ccc4ccccc4c3)ccc21,17%
2,O=c1sc2cc(NS(=O)(=O)c3ccccc3)ccc2n1CCN1CCCC1,25%
3,O=c1sc2cc(NS(=O)(=O)c3ccccc3)ccc2n1CCN1CCCCC1,39%
4,O=c1sc2cc(NS(=O)(=O)c3ccc4ccccc4c3)ccc2n1CCN1CCCCC1,5%
5,O=c1sc2cc(N(S(=O)(=O)c3ccccc3)S(=O)(=O)c3ccccc3)ccc2n1CCN1CCCC1,19%
6,CN(C)CCn1c(=O)sc2cc(S(=O)(=O)Nc3ccccc3)ccc21,0%
7,O=c1sc2cc(NS(=O)(=O)c3ccc4ccccc4c3)ccc2n1CCN1CCCC1,28%
8,CN(C)CCn1c(=O)sc2cc(NS(=O)(=O)c3ccccc3)ccc21,20%

# System: not listed separately
# Experiment: Cytotoxicity against human SH-SY5Y cells assessed as inhibition of cell growth after 72 hrs by MTT assay
# Format: cell-based
# Conditions: not given
# In short: as §1
row,SMILES,IC50
1,CN(C)CCn1c(=O)sc2cc(S(=O)(=O)N(C)c3cccc4ccccc34)ccc21,29 µM
2,CN(c1cccc2ccccc12)S(=O)(=O)c1ccc2c(c1)sc(=O)n2CCN1CCCC1,102 µM
3,O=c1sc2cc(S(=O)(=O)Nc3ccccc3)ccc2n1CCN1CCCC1,10 µM
4,O=c1sc2cc(S(=O)(=O)c3ccccc3)ccc2n1CCN1CCCCC1,44.1 µM
5,CN(c1ccccc1)S(=O)(=O)c1ccc2c(c1)sc(=O)n2CCN1CCCC1,49.5 µM
6,O=c1sc2cc(S(=O)(=O)Nc3ccccc3)ccc2n1CCN1CCCCC1,17.4 µM
7,O=c1sc2cc(S(=O)(=O)Nc3cccc4ccccc34)ccc2n1CCN1CCCCC1,25.2 µM
8,CN(C)CCn1c(=O)sc2cc(S(=O)(=O)N(C)c3ccccc3)ccc21,91 µM
9,CN(c1cccc2ccccc12)S(=O)(=O)c1ccc2c(c1)sc(=O)n2CCN1CCCCC1,91.9 µM
10,CN(C)CCn1c(=O)sc2cc(S(=O)(=O)c3ccccc3)ccc21,86.9 µM
11,O=c1sc2cc(S(=O)(=O)Nc3cccc4ccccc34)ccc2n1CCN1CCCC1,68.6 µM
12,CN(C)CCn1c(=O)sc2cc(S(=O)(=O)Nc3cccc4ccccc34)ccc21,45.7 µM
13,CN(c1ccccc1)S(=O)(=O)c1ccc2c(c1)sc(=O)n2CCN1CCCCC1,50 µM

# Target: T1, 5-hydroxytryptamine receptor 6
# Experiment: Displacement of [3H]LSD from human 5-HT6 receptor expressed in HEK293 cell membranes incubated for 60 mins by radioligand binding assay
# Conditions: not given
row,SMILES,Ki
1,CN(C)CCn1c(=O)sc2cc(S(=O)(=O)Nc3cccc4ccccc34)ccc21,0.1 µM
